Experimental data: ChEMBL document CHEMBL4689842, “EUbOPEN Chemogenomics Library wave 1” (2021)

Tested on: Fibroblast
Assay: Multiplex assay against human fibroblast
Assay type: toxicity, cell-based
Method in brief: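 Live cells were stained at seeding with Hoechst33342, BioTracker Green Microtubule Cytoskeleton Dye, MitoTracker Red and Annexin V Alexa Fluor 680, then imaged on a CQ1 microscope at 37°C and 5% CO2 after compound addition. CellPathfinder machine-learning gating split cells into Hoechst high-intensity objects or normal cells. Normal cells were split into healthy, pyknosed or fragmented nuclei, and pyknosed cells into mitotic or apoptotic. Tubulin, mitochondrial-mass and membrane-permeability phenotypes are per cents of healthy-nucleus cells.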

[1] = 12 h, 1 µM, compound concentration 1 uM, replicate 1
[2] = 12 h, 1 µM, compound concentration 1 uM, replicate 2
[3] = 12 h, 10 µM, compound concentration 10 uM, replicate 1
[4] = 12 h, 10 µM, compound concentration 10 uM, replicate 2
[5] = 24 h, 1 µM, compound concentration 1 uM, replicate 1
[6] = 24 h, 1 µM, compound concentration 1 uM, replicate 2
[7] = 24 h, 10 µM, compound concentration 10 uM, replicate 1
[8] = 24 h, 10 µM, compound concentration 10 uM, replicate 2
[9] = 48 h, 1 µM, compound concentration 1 uM, replicate 1
[10] = 48 h, 1 µM, compound concentration 1 uM, replicate 2
[11] = 48 h, 10 µM, compound concentration 10 uM, replicate 1
[12] = 48 h, 10 µM, compound concentration 10 uM, replicate 2

CC(C)c1noc(N2CCC(COc3ccc(-c4ccc(S(C)(=O)=O)cc4)nc3)CC2)n1 [GSK-1292263]
Population Apoptotic (%) [1]: 65%
Population Fragmented Nuclei (%) [1]: 28%
Population Healthy Nuclei (%) [1]: 45%
Population Hoechst High Intensity Objects (%) [1]: 12%
Population Membrane Permeable-Phenotype (%) [1]: 21%
Population Mitochondria Different-Phenotype (%) [1]: 15%
Population Mitotic Cells (%) [1]: 34%
Population Normal (%) [1]: 87%
Population Pyknosed Nuclei (%) [1]: 25%
Population Tubulin-Different-Phenotype (%) [1]: 49%
Total Cell Count [1]: 128
Population Apoptotic (%) [2]: 50%
Population Fragmented Nuclei (%) [2]: 12%
Population Healthy Nuclei (%) [2]: 85%
Population Hoechst High Intensity Objects (%) [2]: 2%
Population Membrane Permeable-Phenotype (%) [2]: 3%
Population Mitochondria Different-Phenotype (%) [2]: 4%
Population Mitotic Cells (%) [2]: 50%
Population Normal (%) [2]: 97%
Population Pyknosed Nuclei (%) [2]: 2%
Population Tubulin-Different-Phenotype (%) [2]: 9%
Total Cell Count [2]: 89
Population Apoptotic (%) [3]: 52%
Population Fragmented Nuclei (%) [3]: 21%
Population Healthy Nuclei (%) [3]: 45%
Population Hoechst High Intensity Objects (%) [3]: 5%
Population Membrane Permeable-Phenotype (%) [3]: 24%
Population Mitochondria Different-Phenotype (%) [3]: 5%
Population Mitotic Cells (%) [3]: 48%
Population Normal (%) [3]: 94%
Population Pyknosed Nuclei (%) [3]: 33%
Population Tubulin-Different-Phenotype (%) [3]: 49%
Total Cell Count [3]: 160
Population Apoptotic (%) [4]: 42%
Population Fragmented Nuclei (%) [4]: 5%
Population Healthy Nuclei (%) [4]: 83%
Population Membrane Permeable-Phenotype (%) [4]: 3%
Population Mitochondria Different-Phenotype (%) [4]: 10%
Population Mitotic Cells (%) [4]: 57%
Population Pyknosed Nuclei (%) [4]: 10%
Population Tubulin-Different-Phenotype (%) [4]: 15%
Total Cell Count [4]: 76
Population Apoptotic (%) [5]: 38%
Population Fragmented Nuclei (%) [5]: 27%
Population Healthy Nuclei (%) [5]: 39%
Population Hoechst High Intensity Objects (%) [5]: 8%
Population Membrane Permeable-Phenotype (%) [5]: 39%
Population Mitochondria Different-Phenotype (%) [5]: 12%
Population Mitotic Cells (%) [5]: 61%
Population Normal (%) [5]: 91%
Population Pyknosed Nuclei (%) [5]: 33%
Population Tubulin-Different-Phenotype (%) [5]: 75%
Total Cell Count [5]: 112
Population Apoptotic (%) [6]: 0%
Population Fragmented Nuclei (%) [6]: 14%
Population Healthy Nuclei (%) [6]: 83%
Population Hoechst High Intensity Objects (%) [6]: 2%
Population Membrane Permeable-Phenotype (%) [6]: 2%
Population Mitochondria Different-Phenotype (%) [6]: 10%
Population Mitotic Cells (%) [6]: 100%
Population Normal (%) [6]: 97%
Population Pyknosed Nuclei (%) [6]: 2%
Population Tubulin-Different-Phenotype (%) [6]: 13%
Total Cell Count [6]: 103
Population Apoptotic (%) [7]: 52%
Population Fragmented Nuclei (%) [7]: 20%
Population Healthy Nuclei (%) [7]: 45%
Population Hoechst High Intensity Objects (%) [7]: 10%
Population Membrane Permeable-Phenotype (%) [7]: 23%
Population Mitochondria Different-Phenotype (%) [7]: 4%
Population Mitotic Cells (%) [7]: 47%
Population Normal (%) [7]: 89%
Population Pyknosed Nuclei (%) [7]: 34%
Population Tubulin-Different-Phenotype (%) [7]: 70%
Total Cell Count [7]: 178
Population Apoptotic (%) [8]: 36%
Population Fragmented Nuclei (%) [8]: 7%
Population Healthy Nuclei (%) [8]: 79%
Population Hoechst High Intensity Objects (%) [8]: 4%
Population Membrane Permeable-Phenotype (%) [8]: 7%
Population Mitochondria Different-Phenotype (%) [8]: 12%
Population Mitotic Cells (%) [8]: 63%
Population Normal (%) [8]: 95%
Population Pyknosed Nuclei (%) [8]: 13%
Population Tubulin-Different-Phenotype (%) [8]: 7%
Total Cell Count [8]: 91
Population Apoptotic (%) [9]: 35%
Population Fragmented Nuclei (%) [9]: 29%
Population Healthy Nuclei (%) [9]: 54%
Population Hoechst High Intensity Objects (%) [9]: 12%
Population Membrane Permeable-Phenotype (%) [9]: 33%
Population Mitochondria Different-Phenotype (%) [9]: 8%
Population Mitotic Cells (%) [9]: 64%
Population Normal (%) [9]: 88%
Population Pyknosed Nuclei (%) [9]: 15%
Population Tubulin-Different-Phenotype (%) [9]: 50%
Total Cell Count [9]: 100
Population Apoptotic (%) [10]: 0%
Population Fragmented Nuclei (%) [10]: 26%
Population Healthy Nuclei (%) [10]: 73%
Population Hoechst High Intensity Objects (%) [10]: 8%
Population Membrane Permeable-Phenotype (%) [10]: 21%
Population Mitochondria Different-Phenotype (%) [10]: 2%
Population Mitotic Cells (%) [10]: 0%
Population Normal (%) [10]: 91%
Population Pyknosed Nuclei (%) [10]: 0%
Population Tubulin-Different-Phenotype (%) [10]: 48%
Total Cell Count [10]: 70
Population Apoptotic (%) [11]: 44%
Population Fragmented Nuclei (%) [11]: 27%
Population Healthy Nuclei (%) [11]: 54%
Population Hoechst High Intensity Objects (%) [11]: 14%
Population Membrane Permeable-Phenotype (%) [11]: 29%
Population Mitochondria Different-Phenotype (%) [11]: 4%
Population Mitotic Cells (%) [11]: 55%
Population Normal (%) [11]: 85%
Population Pyknosed Nuclei (%) [11]: 18%
Population Tubulin-Different-Phenotype (%) [11]: 69%
Total Cell Count [11]: 184
Population Apoptotic (%) [12]: 66%
Population Fragmented Nuclei (%) [12]: 21%
Population Healthy Nuclei (%) [12]: 74%
Population Hoechst High Intensity Objects (%) [12]: 9%
Population Membrane Permeable-Phenotype (%) [12]: 28%
Population Mitochondria Different-Phenotype (%) [12]: 0%
Population Mitotic Cells (%) [12]: 33%
Population Normal (%) [12]: 90%
Population Pyknosed Nuclei (%) [12]: 4%
Population Tubulin-Different-Phenotype (%) [12]: 59%
Total Cell Count [12]: 77
